In the M2OR odorant receptor database:

What follows are compounds tested against T1, UniProt Q7TRX0. Details: stereoisomer not certain.
T1 sequence (whole entry): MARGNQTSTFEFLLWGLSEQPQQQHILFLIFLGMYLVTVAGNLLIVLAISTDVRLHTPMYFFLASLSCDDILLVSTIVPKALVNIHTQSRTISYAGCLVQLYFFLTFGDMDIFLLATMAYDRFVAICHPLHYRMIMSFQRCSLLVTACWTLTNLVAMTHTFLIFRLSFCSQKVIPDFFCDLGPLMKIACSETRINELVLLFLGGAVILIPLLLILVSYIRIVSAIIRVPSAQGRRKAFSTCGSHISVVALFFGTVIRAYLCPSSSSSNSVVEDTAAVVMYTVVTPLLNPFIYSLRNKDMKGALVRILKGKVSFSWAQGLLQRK
Outline: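 Values were gathered from published papers (main text and supplementary material), with extra details requested from the original authors when needed, and checked for typos and inconsistencies. Each receptor–molecule pair is called responsive (active) if the original authors judged the measured signal statistically different from baseline, and non-responsive (inactive) otherwise. Assay methods varied by source, often transient mammalian cell-line luciferase assays. Recorded details include cell line, G-protein, co-transfected protein and tags.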

Odorant receptor agonist call, inactive:
CC=CC(=O)C1=C(C)CCCC1(C)C
CCc1nccnc1CC
CCc1ccccc1O
O=C(OCc1ccccc1)c1ccccc1O
CCCCCCCOC(=O)C(C)C
OCCCCCCCCCO
C=CC(C)=CCC=C(C)CCC=C(C)C
CCCCCCC=CC=O
CCc1ncc(C)nc1CC
CCc1occc(=O)c1O
COc1nccnc1C
O=C(O)CCCCCCCCC(=O)O
C=CC(=C)CCC=C(C)CCC=C(C)C
Cc1occc1SSc1ccoc1C
CCCCCOC(=O)CCC
CCCCCCCCCC=CC=O
C1CCOCC1
C=CC(=C)CCC=C(C)C
CC(C)=C1CCC(C)CC1=O (centres undefined)
COc1cnccn1
CC1CC=CCCCCCCCCCC(=O)C1 (centres undefined)
O=C(O)C1CCC1
CCCCCC(C=O)=Cc1ccccc1
COc1ccccc1
CCc1ccc(O)cc1
CC1CCC(C(C)C)C(=O)C1 (centres undefined)
Cc1ccc(C(C)C)cc1
CC=C(C)C=O
CCOC(=O)C(C)CC (centres undefined)
Cc1ccccc1OC(=O)C(C)C
CCCCCCC(C)O (centres undefined)
C=C(C)C1CC=C(C)CC1 (centres undefined)
CNc1ccccc1C(=O)OC
CCSSCC
